WT yeast gro inh = growth inhibition of WT yeast, mitochondrial fusion screen | hit rate 2.1% among 190,000 | AID 1362 | inhibition, % at 10 µM | mitochondrial fusion phenotypic screen, WT strain; in the data active = inhibition above about 58%; tested in S. cerevisiae
G6PDH CS = inhibits Leuconostoc G6PDH, flagging false hits in G6PDH-based assays. Purified L. mesenteroides G6PDH, diaphorase/resazurin coupled fluorescence, 45 min. inhibition, % at 5 µM. hit rate 0.12% among 200,000
Lmaj promast = inhibitors of Leishmania major promastigote growth; Leishmania major promastigotes, resazurin fluorescence viability; AID 1063; hit rate 9% among 200,000; inhibition, % at 10 µM;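 note: promastigotes grown with compound for 44 hours at 28 °C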
Diaph inh CS = diaphorase inhibition or chemical oxidation counter-screen. hit rate 0.69% among 190,000. inhibition, % at 20 µM. diaphorase resazurin-to-resorufin fluorescence, NADH, 16 min; bacterial (C. kluyveri) enzyme, not human;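 active = primary screen inhibition at 20 µM above a set limit, cut at about 50% in these data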
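Benchmarks: positive control wells lacking NADH, neutral wells with DMSO only. System: bacterial diaphorase enzyme (C. kluyveri). Input: 0.14 U/mL diaphorase, enzyme working solution. Detection: resorufin fluorescence, excitation 544 nm, emission 590 nm. Times: 16-min room-temperature incubation before reading.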
Diaph act CS = diaphorase activation or chemical reduction counter-screen. Diaphorase/resazurin coupled assay, resorufin fluorescence, 16 min; hits give high values; 1 = vehicle wells, 0 = NADH-free wells. AID 1229. activation factor at 20 µM. hit rate 0.005% among 190,000;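 active = diaphorase activity raised at least twofold by the compound at 20 µM; inactive = activation factor below 2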
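Material: Purified diaphorase enzyme from Clostridium kluyveri | Buffer or medium: 50 mM HEPES pH 7.4 with 4.542 mM MgCl2, 0.005% Tween 20 | Times: 16 min enzyme reaction, ambient temperature | Signal: Red resorufin fluorescence at 544/590 nm excitation/emission | Measure: Increased resorufin signal from activators or reducing compounds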
A number is an active result; - = inactive; . = no result given. Rows were chosen to be rich in hits. Some 11% of all compounds tested hit in one or more screens of this group. Cut-off read from the data, not from the text of the source, unless noted: active = inhibition above about 50%; inactive = the rest.

SMILES | WT yeast gro inh | G6PDH CS | Lmaj promast | Diaph inh CS | Diaph act CS
CC(=O)N(C)c1ccc(NC(=O)c2ccc([N+](=O)[O-])cc2Cl)cc1 | - | - | - | - | -
CCOC(=O)c1c(N)sc2c(OCC)c(Br)ccc12 | - | - | - | - | -
COC(=O)C/C(C)=N/Nc1ccc(S(=O)(=O)N2CCCC2)cc1[N+](=O)[O-] | - | - | - | - | -
O=C(N/N=C/c1ccc(Br)o1)/C(=C/c1ccc([N+](=O)[O-])cc1)NC(=O)c1ccccc1 | - | - | 57 | - | -
O=C1C2CCCCC2C(=O)N1c1ccc(NC2CCCCC2)c([N+](=O)[O-])c1 (centres undefined) | - | - | 51.6 | - | -
Cc1cc(C)nc(Nc2n[nH]c(-c3ccc(N)cc3)n2)n1 | 59.6 | - | - | - | -
O=C(CS(=O)(=O)c1ccccc1)Nc1ccc(N2CCOCC2)cc1 | - | - | - | - | -
Cc1ccc(-n2c(CSc3nc(C)cc(C)n3)nnc2SCC(=O)NCc2ccco2)cc1 | - | - | - | - | -
Cc1nc(N2CCN(Cc3ccc4c(c3)OCO4)CC2)c2cc(-c3ccccc3)sc2n1 | 70 | - | - | - | -
CC(C)c1ccc2[nH]c(O)c(N=NC(=O)c3cccc(S(=O)(=O)Nc4ccccc4Cl)c3)c2c1 | - | - | - | - | -
CCCCn1nnnc1SCC(=O)NNC(=O)c1ccco1 | - | - | - | - | -
COc1ccc(/C=C/C(=O)c2ccc3c4c(cccc24)CC3)cc1OC | - | - | 59.6 | - | -
O=C(C1=C[C@H](c2csc3ccccc23)C[C@H](OCc2ccc(CO)cc2)O1)N1CCOCC1 | - | - | - | - | -
O=C(NCc1ccco1)c1ccc(COc2ccccc2Cl)cc1 | - | - | - | - | -
O=C(CNS(=O)(=O)c1ccc(Br)s1)N1CCC(N2CCCCC2)CC1 | - | - | 78 | - | -
O=C(Nc1ccccc1)C1=C[C@@H](c2ccc(C(F)(F)F)cc2)C[C@@H](OCc2ccc(CO)cc2)O1 | 62.6 | - | 64.9 | - | -
Cc1nn(-c2ccccc2)c(Cl)c1CN(C(=O)CCl)c1ccc(Cl)cc1 | - | - | 100.4 | - | -
COc1ccccc1Nc1nc(N)nc(CN2CCC(Cc3ccccc3)CC2)n1 | - | - | - | - | -
CC1CCN(S(=O)(=O)c2ccc(NC(=O)CN3CCCC(C)C3)cc2)CC1 (centres undefined) | - | - | 88.6 | - | -
CN(C)CCCNC(=S)N1CCn2c(nc3ccccc32)C1 | - | - | 51 | - | -
c1ccc(-c2n[nH]c(-c3ccccc3)c2-c2nc3ccccc3[nH]2)cc1 | - | - | 92 | - | -
CC(C)(C)NC(=O)Cc1ccc(S(=O)(=O)N2CCCC2)s1 | - | - | - | - | -
COc1ccc(OC)c(/C=C/c2c([N+](=O)[O-])c(=O)n(C)c(=O)n2C)c1 | - | - | - | - | -
COc1ccc(/C=N/Nc2nc(Nc3ccccc3)nc(N3CCCCC3)n2)cc1OC | - | - | 98.4 | - | -
O=C(CO)N/N=C/c1cccc(Cl)c1Cl | - | - | - | - | -
SMILES | WT yeast gro inh | G6PDH CS | Lmaj promast | Diaph inh CS | Diaph act CS
Cc1ccc(C)c(NC(=O)C2CCCN2S(=O)(=O)c2ccc3c(c2)n(C)c(=O)c(=O)n3C)c1 (centres undefined) | - | - | - | - | -
Cc1c(N=C/C=C2\N(C)c3ccccc3C2(C)C)c(=O)n(-c2ccccc2)n1C | - | - | - | - | -
Cc1ccc(-c2[nH]ncc2/C=N/n2c(COc3ccccc3C)nc3ccccc3c2=O)cc1 | - | - | 75 | - | -
Cc1ccc(OCCCCn2ccnc2)c([N+](=O)[O-])c1 | - | - | 96 | - | -
COc1ccccc1N1CCN(S(=O)(=O)c2ccc3c4c(cccc24)C(=O)N3C)CC1 | - | - | - | - | -
O=C(O)Cc1cn(-c2ccccc2)nc1-c1ccccc1 | - | - | - | - | -
CC(C)c1nc2sc3c(SCC(=O)NCc4ccco4)ncnc3c2c2c1CCC2 | - | - | - | 56 | -
Cc1cc(/C=C(\C#N)C(=O)NCc2ccco2)c(C)n1C1CCCC1 | - | - | 72 | - | -
Cc1nn(C)c(C)c1S(=O)(=O)N1CCCC(C(=O)N2CCN(c3ccc(Cl)cc3)CC2)C1 (centres undefined) | - | - | - | - | -
CCn1c(SCC(=O)Nc2nc(-c3ccccc3)cs2)nc2c1c(=O)n(C)c(=O)n2C | - | - | - | - | -
Cc1ccc(/C(O)=C2\C(=O)C(=O)N(CCCN(C)C)C2c2ccccn2)cc1 (centres undefined) | . | . | - | . | .
Nc1nc(CN2CCN(C(=O)c3ccco3)CC2)nc(Nc2cccc(Cl)c2)n1 | - | - | - | - | -
Cc1ccc(CNC(=O)Cn2nnc3ccccc3c2=O)cc1 | - | - | - | - | -
NNC(=O)CN1C(c2ccccc2Br)=Nc2ccc(Br)cc2C1c1ccccc1 (centres undefined) | - | - | - | - | -
Cc1ccc2nc(NC(=O)c3ccc(S(=O)(=O)N4CCCc5ccccc54)cc3)sc2c1 | - | - | 97.7 | - | -
CCC1Oc2ccc(C)cc2N(CC(=O)NCCCN2CCCCC2CC)C1=O (centres undefined) | 81 | - | - | - | -
O=C(C1CCN(S(=O)(=O)c2cccc3cccnc23)CC1)N1CCN(c2ccccn2)CC1 | - | - | - | - | -
COc1ccc2o/c(=N\O)c(C(=O)Nc3ccc(C)cc3)cc2c1 | - | - | 50.1 | - | -
Fc1ccc2c(c1)/C(=N/Nc1ccccn1)CCS2 | 68 | - | 55 | - | -
CCOc1ccc(NC(=O)CSc2nc(C)c3c(c2C#N)CCCC3)cc1 | - | - | - | - | -
CCc1cc(C(=O)c2ccc(C)cc2)c(NC(=O)CCl)s1 | - | - | 88 | - | -
O=C1C(Cl)=C(N2CCN(c3ccccc3[N+](=O)[O-])CC2)C(=O)c2ccccc21 | - | - | 100 | - | -
CCc1nnc(NS(=O)(=O)c2ccc(NC(=O)c3cccc(Cl)c3)cc2)s1 | - | - | - | - | -
CCN(C(=O)CSc1nnc2c3ccccc3n(CC)c2n1)C1CCS(=O)(=O)C1 (centres undefined) | - | - | - | - | -
CC1(C)Cc2cccc(OCC(O)CN3CCN(c4ccccn4)CC3)c2O1 (centres undefined) | - | - | 85 | - | -
SMILES | WT yeast gro inh | G6PDH CS | Lmaj promast | Diaph inh CS | Diaph act CS
Cc1cc(C(C)(C)C)ccc1OCCn1ccnc1 | 72 | - | 62 | - | -
COC(=O)c1ccc(NC(=O)c2snnc2-c2ccccc2)cc1 | - | - | - | - | -
O=C(/C=C/c1cccs1)N1CCN(c2ccc(O)cc2)CC1 | - | - | 76 | - | -
CCOC(=O)C(C(=O)OCC)C(Nc1ccc(Br)cc1)c1ccccc1 (centres undefined) | - | - | - | - | -
Cc1cccc(C)c1NC(=O)CN(C)C(=O)/C=C/c1cccs1 | - | - | 52 | - | -
CC(C)[C@H](NC(=O)[C@H](CCCN=C(N)N)NC(=O)NC(Cc1ccccc1)C(=O)O)C(=O)NC(C=O)CCCN=C(N)N (some centres undefined) | - | - | 82.4 | - | -
C=CCOC(=O)C1=C[C@H](c2ccc(Br)cc2)[C@@H](CCCO)[C@H](OCC)O1 | - | - | - | 55 | -

Screens: PubChem BioAssay, several laboratories
